# Screening results (PubChem)
# KCNK9 block: human KCNK9 channel inhibition; 310,000 tested, 1.2% active; B-score at 10 µM; HEK293 KCNK9, FluxOR thallium flux fluorescence; stronger effect = lower value;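 active means ratio B-score over 3 SD below the library mean, with starting fluorescence within 5 SD of its mean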;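 further: negative B-score means less thallium flux so channel inhibition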
# KCNK3 block: human KCNK3 channel inhibition, primary screen; 340,000 tested, 0.84% active; CHO-KCNK3 thallium flux, FluxOR fluorescence; stronger effect = lower value; O14649; AID 602410; B-score at 10 µM;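 active means B-score under library mean minus 4 SD, starting fluorescence ratio at most library mean plus 5 SD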;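 further: more negative B-score means stronger inhibition of thallium flux through KCNK3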
# KCNQ1 pot: potentiators or activators of human KCNQ1 potassium channel; CHO-K1 KCNQ1, thallium flux FluxOR fluorescence; stronger effect = higher value; B-score at 10 µM; 310,000 tested, 0.35% active; AID 2648;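 active means fluorescence ratio B-score, a plate-corrected score, at least three library SD, with initial intensity B-score within 5 SD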
#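 Material: CHO-K1 cells stably expressing KCNQ1. Medium: assay buffer for compound exposure, DMSO matched across wells. Reagent: K+/Tl+ depolarizing stimulus. Compound dosing: single-concentration screen. Times: 37 °C overnight plating, 90-min dark dye load, 20-min compound pretreatment. Technique: FluxOR Tl+ flux fluorescence.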
# hERG protect: compounds protecting human hERG from proarrhythmic drug block | CHO-hERG, FluxOR thallium flux, dofetilide IC70 present | activation (rescue from dofetilide block), less the hit threshold, % at 10 µM | 310,000 tested, 0.51% active | AID 1511;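 active means activation above the mean of controls blocked by dofetilide plus 5 SD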;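 further: thallium influx through hERG after potassium depolarization seen as dye fluorescence rise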
# KCC2 mod: modulators of human KCC2 chloride dependent transport; 190,000 tested, 2.2% active; B-score of Tl+ flux slope (higher = more flux/activation; lower = inhibition) at 10 µM; KCC2 cells, thallium flux FluoZin-2 fluorescence;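 active means thallium flux slope and its plate-corrected score both differing from the plate sample mean at a set confidence after two filtering rounds, in either direction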;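 further: slope of fluorescence scaled to starting intensity during 10 to 20 s after thallium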
# Target sequence (Q9H2X9 whole entry, looked up): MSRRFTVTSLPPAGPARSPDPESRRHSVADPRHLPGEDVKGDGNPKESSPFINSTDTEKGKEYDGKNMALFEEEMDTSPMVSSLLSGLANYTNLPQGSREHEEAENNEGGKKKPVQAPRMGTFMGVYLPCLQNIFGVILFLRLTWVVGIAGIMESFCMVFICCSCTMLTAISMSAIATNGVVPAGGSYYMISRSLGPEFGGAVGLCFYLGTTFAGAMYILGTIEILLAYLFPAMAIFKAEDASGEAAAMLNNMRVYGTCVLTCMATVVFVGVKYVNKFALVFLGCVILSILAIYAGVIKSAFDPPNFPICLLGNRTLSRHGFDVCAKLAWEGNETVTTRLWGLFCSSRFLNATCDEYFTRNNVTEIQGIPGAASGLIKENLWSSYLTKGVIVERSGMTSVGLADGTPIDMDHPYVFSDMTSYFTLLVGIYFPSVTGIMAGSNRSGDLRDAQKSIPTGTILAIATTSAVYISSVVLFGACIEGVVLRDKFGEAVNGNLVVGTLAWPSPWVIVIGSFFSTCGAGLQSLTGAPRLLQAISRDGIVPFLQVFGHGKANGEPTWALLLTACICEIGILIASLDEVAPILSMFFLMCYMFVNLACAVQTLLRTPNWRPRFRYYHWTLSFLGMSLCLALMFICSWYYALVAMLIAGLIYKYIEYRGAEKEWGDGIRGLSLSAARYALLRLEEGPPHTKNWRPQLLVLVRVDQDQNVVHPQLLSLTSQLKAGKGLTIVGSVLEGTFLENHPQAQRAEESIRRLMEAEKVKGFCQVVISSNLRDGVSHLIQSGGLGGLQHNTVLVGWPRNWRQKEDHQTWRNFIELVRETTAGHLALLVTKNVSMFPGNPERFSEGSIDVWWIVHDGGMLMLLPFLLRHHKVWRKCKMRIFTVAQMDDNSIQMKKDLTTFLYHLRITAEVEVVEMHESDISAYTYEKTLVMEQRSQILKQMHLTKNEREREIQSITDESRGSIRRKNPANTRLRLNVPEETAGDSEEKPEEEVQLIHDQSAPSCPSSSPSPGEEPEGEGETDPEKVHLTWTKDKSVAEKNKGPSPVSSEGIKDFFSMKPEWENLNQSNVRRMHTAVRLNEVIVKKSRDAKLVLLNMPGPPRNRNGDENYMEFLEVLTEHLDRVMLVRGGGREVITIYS
# KCNQ1 block: human KCNQ1 channel inhibition; P51787; CHO-K1 KCNQ1, FluxOR thallium flux fluorescence; stronger effect = higher value; B-score at 10 µM; 310,000 tested, 1.3% active; AID 2642;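 active means compounds whose thallium flux B-score, printed positive for inhibition, exceeds three library SD while starting fluorescence stays within three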;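 further: channel opened by potassium depolarization with thallium stimulus after 20 min compound exposure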
# The depositor's hits bear a star; i = inactive; . = not tested or not shown; ! = not active in a repeat. An excerpt weighted towards active compounds, which were near 4.1% of everything screened.
SMILES,KCNK9 block,KCNK3 block,KCNQ1 pot,hERG protect,KCC2 mod,KCNQ1 block
CCn1c(C)nc2cc(C(=O)N/N=C/c3cccc(O)c3O)ccc21,i,i,i,-11,-2,i
O=C(N/N=C\c1ccc(-c2ccccc2[N+](=O)[O-])o1)C1COc2ccccc2O1 (centres undefined),-6.8*,i,i,-20,-0.31,i
CCCN(Cc1ccccc1)C(=S)NC(=O)c1ccccc1[N+](=O)[O-],i,i,i,29*,70*,i
O=P(c1ccccc1)(c1ccccc1)c1cc(Br)cc(Br)c1OCCO,i,i,i,-13,.,i
CCOC(=O)c1ccccc1OC(=O)CS(=O)c1ccccc1[N+](=O)[O-] (centres undefined),i,i,i,-8,-0.0099,6*
COc1cccc(NC(=O)NCC2CCN(Cc3ccc(F)cc3)CC2)c1,i,i,8*,-6,.,i
CCc1nc2ccccc2c(=O)n1NC(=O)c1c(O)c2ccccc2n(CC)c1=O,i,i,i,37*,.,i
COc1ccc(Nc2oc(COc3ccccc3F)nc2C#N)cc1,-8*,i,i,-10,.,i
Cc1c(Cl)cccc1N(CC(=O)NC(C)c1ccccc1)S(C)(=O)=O (centres undefined),i,i,i,-17,.,i
CC1CC(C)CN(CCCNC(=O)c2cc3c(s2)-c2ccccc2OC3)C1 (centres undefined),i,i,i,-13,.,6*
CC(Sc1nnc(C2CC2)n1C1CC1)C(=O)Nc1cccc(S(=O)(=O)N(C)C)c1 (centres undefined),.,i,.,.,.,.
CC1(C)Cc2c(ccc3ccccc23)C2=C(C(=O)N3CCCC3)C(=O)C(=O)N21,i,i,i,5.1*,-1.9,i
CC12CC3CC(C)(C1)CC(C(=O)N1CCCC1)(C3)C2,i,i,i,-7,.,i
COc1ccccc1CC(=O)Nc1cc2oc3ccccc3c2cc1OC,-6.9*,i,i,-1,0.97,i
C=CCn1c(SCC(=O)Nc2sccc2C(N)=O)nc2ccc(Cl)cc2c1=O,i,i,i,-4,11*,i
CCCCCCCN1C(Nc2ccccc2)=NC[C@@H]1CC(C)C,i,i,i,-14,.,7*
CCC(=O)Nc1cccc(C2=NOC3(C2)C[C@H](C(N)=O)N(C(=O)CC#N)C3)c1 (some centres undefined),i,i,i,6.2*,0.27,i
S=c1[nH]nc(-c2ccccc2)n1/N=C/C=C/c1ccco1,i,i,i,-5,3.8,i
CCN(CC)S(=O)(=O)c1cccc(C(=O)Nc2ccc3c(c2)OCO3)c1,i,i,i,-18,-0.31,i
COc1cc(NC(=O)CSc2nc(C)c(C)c(C)n2)cc(OC)c1,i,i,i,7.5*,-0.19,i
CCC(C)n1c(=O)c(C(=O)Nc2ccccc2S(N)(=O)=O)c(O)c2ccccc21 (centres undefined),i,i,i,-8,-1.5,i
CCC(OC(=O)CN1C(=O)C(=O)c2ccccc21)C(=O)Nc1ccc(S(N)(=O)=O)cc1 (centres undefined),i,i,i,-10,1.8,i
O=C(Nc1ncc([N+](=O)[O-])s1)c1cccs1,i,i,i,-5,.,6*!
c1csc(COc2ccccc2CNC2CCCCC2)c1,i,i,i,-6,0.7,i
COc1ccccc1OCC(=O)N(Cc1nc(-c2ccc(Cl)cc2)no1)C(C)C,i,i,i,-8,0.072,i
SMILES,KCNK9 block,KCNK3 block,KCNQ1 pot,hERG protect,KCC2 mod,KCNQ1 block
O=C(OCC(=O)c1cccs1)c1ccccc1,i,i,i,-12,-0.074,i
CCOc1ccc(C2C(C(=O)OC)=C(C)N=C3SCCC(=O)N32)cc1OCC (centres undefined),i,-8.8*,i,-5,-0.46,i
C=CCSc1nc(Oc2ccccc2)c2sccc2n1,i,i,i,-6,1.8,6*
COCCNC(=O)c1ccccc1NC(=O)c1ccc(Cl)c(S(=O)(=O)Nc2ccc(C)cc2C)c1,i,i,i,-8,.,i
CCOc1cccc2c1OC1(C)CC2NC(=O)N1c1cccc(F)c1 (centres undefined),i,i,i,-8,1.7,i
CCn1c2ccccc2c2cc(/C=N/n3cn[nH]c3=S)ccc21,i,i,i,-15,23*,i
CC(C)CCNC(=O)NC(=O)CSc1ccc(S(=O)(=O)N2CCOCC2)cn1,.,i,.,.,.,.
CCn1c2ccccc2c2cc(/C=N/n3cnnc3)ccc21,i,i,i,-7,-1.7,i
COc1ccc(CCN2CC(C(=O)NCc3ccccc3)CCC2=O)cc1 (centres undefined),i,i,i,-4,.,i
CCc1nc(SCC(=O)Nc2cc(C)ccc2OC)c2c(C)c(C)sc2n1,-7.7*,i,i,-11,.,i
COc1ccccc1CCNC(=O)c1cccc(S(=O)(=O)N2CCc3ccccc3C2)c1,.,i,.,.,.,.
Cc1cc(N(C)C)ccc1[N+](=O)[O-],i,i,i,4.7*,-2.4,i
CC(=O)c1ccc(NC(=O)C(C)N(C)CC(=O)Nc2ccc(N3CCOCC3)cc2)cc1 (centres undefined),i,i,i,4.6*,-0.06,i
S=c1[nH]nc(-c2ccc(Cl)cc2Cl)n1-c1ccccc1,i,i,i,-8,.,i
CC(=O)Nc1ccc(S(=O)(=O)N2CCN(c3nc(NC4CCCC4)c4ccccc4n3)CC2)cc1,i,i,i,-16,2,6*
CCOc1ccc(N(C)S(=O)(=O)c2ccc(C)c(C(=O)OCC(=O)c3c[nH]c4ccccc34)c2)cc1,-7.6*,i,i,-10,-0.22,i
CCCOc1ccc(C(=O)NNC(=S)NC(C)=O)cc1,i,i,i,-19,3.6,i
Cc1cc(/C=C2/SC(=S)N(c3cccc(C(F)(F)F)c3)C2=O)c(C)n1-c1cccnc1,i,i,i,-4,.,6*
CC(=O)N1CCN(c2ccc(Oc3ccc([N+](=O)[O-])c(C(F)(F)F)c3)cc2)CC1,i,i,i,-12,.,11*
CCn1c(SCC(=O)OCC(=O)N2c3ccccc3NC(=O)C2(C)C)nnc1-c1ccco1,i,i,i,7.0*,-0.88,i
CCCCn1c(N)c(N(CC(C)C)C(=O)c2ccc(COc3ccccc3)o2)c(=O)[nH]c1=O,i,i,i,-13,.,i
COc1cccc(NC(=S)NCc2ccncc2)c1,i,i,i,-5,-2.6,i
O=C(Nc1nnc(-c2ccc(F)cc2)s1)Nc1ccccc1F,i,i,i,-5,-0.56,i
